{
  "source": "ChEMBL document CHEMBL5214961",
  "about": "“Novel Allosteric Inhibitor-Derived AKT Proteolysis Targeting Chimeras (PROTACs) Enable Potent and Selective AKT Degradation in KRAS/BRAF Mutant Cells” (J Med Chem, 2022)",
  "key": {"[1]": {"tested_on": "SW-620", "assay": "Antiproliferative activity against human SW620 cells harboring KRAS mutant assessed as inhibition of cell growth incubated for 5 days by IncuCyte live-cell imaging analysis", "type": "functional, cell-based", "conditions": "SW-620, 120 h, time 5 day"}, "[2]": {"target": "T1, RAC-alpha serine/threonine-protein kinase (Homo sapiens, UniProt P31749)", "assay": "Induction of AKT degradation in MS21-resistant human COLO 205 cells harboring BRAF mutant assessed as reduction in total AKT level at 1 uM incubated for 24 hrs by Western blot analysis", "type": "cell-based", "method_in_brief": "(§1)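 Cells grown in DMEM with 10% FBS at 37 °C, 5% CO2, then exposed to compound at 1 μM for 24 h. Lysates made in 2X urea/SDS sample buffer, run on 4–12% Bis-Tris gels, transferred to PVDF, probed for total AKT overnight at 4 °C; HRP/chemiluminescence detection with β-actin as loading control.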"}, "[3]": {"target": "T1, RAC-alpha serine/threonine-protein kinase", "assay": "Induction of AKT degradation in MS21-resistant human SW620 cells harboring KRAS/BRAF mutant assessed as reduction in total AKT level at 100 nM incubated for 24 hrs by Western blot analysis relative to control", "type": "cell-based", "set-up": "scale not given: the % may be the effect or the level left", "method_in_brief": "(§2)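 Dose-response in DMEM/10% FBS culture: compound at the indicated concentrations, up to 10 μM, for 24 h. Total AKT read by western blot of urea/SDS lysates with β-actin loading control; in SW620 a DC50 was fitted from the concentration-response blot data.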"}, "[4]": {"target": "T1, RAC-alpha serine/threonine-protein kinase", "assay": "Induction of AKT degradation in MS-21 resistant human MIA PaCa-2 cells harboring KRAS-mutant assessed as reduction in total Akt level at 1 uM incubated for 24 hrs by Western blot analysis", "type": "cell-based"}, "[5]": {"target": "T1, RAC-alpha serine/threonine-protein kinase", "assay": "Induction of AKT degradation in MS21-resistant human SK-MEL-239 cells harboring BRAF mutant assessed as reduction in total AKT level at 1 uM incubated for 24 hrs by Western blot analysis", "type": "cell-based", "method_in_brief": "as §1"}, "[6]": {"assay": "Toxicity in Swiss albino mouse assessed as clinical signs at 75 mg/kg, ip administered as single dose and measured for 12 hrs", "type": "organism-based", "conditions": "in vivo", "method_in_brief": "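Male Swiss albino mice given a single 75 mg/kg IP dose in 5% NMP/5% Solutol HS-15/90% saline; watched for clinical signs across a 12 h pharmacokinetic sampling period.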"}, "[7]": {"target": "T1, RAC-alpha serine/threonine-protein kinase", "assay": "Induction of AKT degradation in MS21-resistant human HT-29 cells harboring BRAF/PI3KA mutant assessed as reduction in total AKT level at 1 uM incubated for 24 hrs by Western blot analysis", "type": "cell-based", "method_in_brief": "as §1"}, "[8]": {"assay": "Tmax in Swiss albino mouse at 75 mg/kg, ip administered as single dose and measured for 12 hrs by LC-MS/MS analysis", "type": "ADME, organism-based", "conditions": "in vivo", "method_in_brief": "(§3)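 Single IP dose of 75 mg/kg to male Swiss albino mice (six dosed); compound as HCl salt in 5% v/v NMP, 5% v/v Solutol HS-15, 90% v/v normal saline. About 60 μL plasma taken from three mice at 0.5, 1, 2, 4, 8 and 12 h; LC-MS/MS quantitation (LLOQ 1.02 ng/mL); values are means of 3 mice.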"}, "[9]": {"target": "T1, RAC-alpha serine/threonine-protein kinase", "assay": "Induction of AKT degradation in MS21-resistant human SW620 cells harboring KRAS/BRAF mutant assessed as reduction in total AKT level at 1 uM measured after 12 hrs by Western blot analysis relative to control", "type": "cell-based", "set-up": "scale not given: the % may be the effect or the level left", "method_in_brief": "(§4)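 SW620 time course: cells given 1 μM compound, with lysates harvested at several time points up to 24 h. Total AKT probed by western blot with β-actin as loading control.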"}, "[10]": {"tested_on": "SW-620", "assay": "Induction of apoptosis in human SW620 cells harboring KRAS mutant assessed as cell death at 5 uM measured upto 72 hrs", "type": "functional, cell-based", "method_in_brief": "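SW620 cells given 5 μM compound or DMSO; percent cell death followed with DRAQ7 at 0, 24, 36, 48 and 72 h. Standard errors taken from three independent experiments.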"}, "[11]": {"target": "T1, RAC-alpha serine/threonine-protein kinase", "assay": "Induction of AKT degradation in MS21-resistant human PANC-1 cells harboring […] mutant assessed as reduction in total AKT level at 1 uM incubated for 24 hrs by Western blot analysis", "type": "cell-based", "method_in_brief": "as §1"}, "[12]": {"target": "T1, RAC-alpha serine/threonine-protein kinase", "assay": "Induction of AKT degradation in MS21-resistant human SW620 cells harboring KRAS/BRAF mutant assessed as reduction in total AKT level incubated for 24 hrs by Western blot analysis", "type": "cell-based", "method_in_brief": "as §2"}, "[13]": {"target": "T1, RAC-alpha serine/threonine-protein kinase", "assay": "Induction of AKT1 degradation in human SW620 cells at 0.01 to 10 uM incubated for 24 hrs by Western blot analysis", "type": "cell-based", "conditions": "dose 0.01-10 µM"}, "[14]": {"target": "RAC-gamma serine/threonine-protein kinase (Homo sapiens, UniProt Q9Y243)", "sequence (Q9Y243 whole entry)": "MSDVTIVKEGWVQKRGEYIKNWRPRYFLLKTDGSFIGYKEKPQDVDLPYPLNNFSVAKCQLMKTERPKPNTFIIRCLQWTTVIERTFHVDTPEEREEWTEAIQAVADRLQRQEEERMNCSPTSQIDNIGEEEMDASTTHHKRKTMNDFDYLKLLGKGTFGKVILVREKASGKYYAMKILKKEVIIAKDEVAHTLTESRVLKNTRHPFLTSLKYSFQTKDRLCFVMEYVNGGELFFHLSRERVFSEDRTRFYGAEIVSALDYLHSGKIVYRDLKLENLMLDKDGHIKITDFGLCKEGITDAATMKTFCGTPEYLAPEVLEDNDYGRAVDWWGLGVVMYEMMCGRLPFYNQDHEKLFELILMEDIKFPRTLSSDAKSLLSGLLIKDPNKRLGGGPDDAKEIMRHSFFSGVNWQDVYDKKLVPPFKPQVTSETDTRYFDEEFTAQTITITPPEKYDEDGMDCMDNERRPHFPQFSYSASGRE", "assay": "Inhibition of AKT3 (unknown origin) preincubated for 20 mins followed by [33P]-ATP addition measured after 120 mins by hotspot kinase assay"}, "[15]": {"target": "T1, RAC-alpha serine/threonine-protein kinase", "assay": "Induction of AKT degradation in MS21-resistant human SW620 cells harboring KRAS/BRAF mutant assessed as reduction in total AKT level at 1 uM by Western blot analysis", "type": "cell-based", "conditions": "time 1-24 hrs, TDE = time-dependent effect", "method_in_brief": "as §4"}, "[16]": {"target": "T1, RAC-alpha serine/threonine-protein kinase", "assay": "Induction of AKT degradation in human SW620 cells assessed as reduction in total AKT level at 1 uM measured after 18 hrs by TMT-MS analysis", "type": "cell-based", "method_in_brief": "(§5)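 SW620 cells treated at 1 μM for 18 h, two biological replicates per condition. Lysates in 8 M urea were reduced with DTT, alkylated with iodoacetamide, digested with trypsin, labeled with TMT, split into 22 fractions and analyzed by nanoLC-MS/MS on a Q-Exactive HF-X. Output is log2 fold change against p value.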"}, "[17]": {"target": "T1, RAC-alpha serine/threonine-protein kinase", "assay": "Induction of AKT degradation in MS21-resistant human PANC-1 cells harboring […] mutant assessed as reduction in total AKT level incubated for 24 hrs by Western blot analysis", "type": "cell-based", "conditions": "dose 0.01-10 µM, DDE = dose-dependent effect", "method_in_brief": "as §2"}, "[18]": {"tested_on": "PC-3", "assay": "Inhibition of colony formation in human PC-3 cells at 0.1 to 10 uM incubated for 2 weeks with media replacement for every 2 days by crystal violet staining based analysis", "type": "functional, cell-based", "conditions": "dose 0.1-10 µM", "method_in_brief": "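PC3 cells kept 14 days with compound; compound-containing medium replenished every two days. Viable cells stained with 0.5% crystal violet.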"}, "[19]": {"target": "T2, RAC-beta serine/threonine-protein kinase (Homo sapiens, UniProt P31751)", "T2 sequence (P31751 whole entry)": "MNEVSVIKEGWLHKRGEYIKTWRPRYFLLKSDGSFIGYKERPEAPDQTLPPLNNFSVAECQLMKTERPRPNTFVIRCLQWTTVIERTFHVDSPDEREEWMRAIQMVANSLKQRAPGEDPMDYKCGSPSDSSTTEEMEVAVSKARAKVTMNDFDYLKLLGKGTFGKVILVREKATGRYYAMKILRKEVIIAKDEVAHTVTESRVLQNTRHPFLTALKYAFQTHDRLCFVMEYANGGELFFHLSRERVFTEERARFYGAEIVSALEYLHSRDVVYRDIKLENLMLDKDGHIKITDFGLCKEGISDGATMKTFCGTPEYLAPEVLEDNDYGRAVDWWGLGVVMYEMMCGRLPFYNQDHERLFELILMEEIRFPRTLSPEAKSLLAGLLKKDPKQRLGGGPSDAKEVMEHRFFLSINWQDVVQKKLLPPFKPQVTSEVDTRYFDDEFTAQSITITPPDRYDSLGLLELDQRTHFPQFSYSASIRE", "assay": "Induction of AKT2 degradation in human SW620 cells at 0.01 to 10 uM incubated for 24 hrs by Western blot analysis", "type": "cell-based", "conditions": "dose 0.01-10 µM"}, "[20]": {"target": "T1, RAC-alpha serine/threonine-protein kinase", "assay": "Induction of AKT degradation in MS-21 resistant human SW620 cells harboring KRAS-mutant assessed as reduction in total Akt level at 1 uM incubated for 24 hrs by Western blot analysis", "type": "cell-based", "method_in_brief": "as §1"}, "[21]": {"assay": "Plasma concentration in Swiss albino mouse at 75 mg/kg, ip administered as single dose and measured for 12 hrs by LC-MS/MS analysis", "type": "ADME, organism-based", "method_in_brief": "as §3"}, "[22]": {"target": "T2, RAC-beta serine/threonine-protein kinase", "assay": "Induction of AKT2 degradation in human SW620 cells assessed as reduction in total AKT level at 1 uM measured after 18 hrs by TMT-MS analysis", "type": "cell-based", "method_in_brief": "as §5"}, "[23]": {"target": "T1, RAC-alpha serine/threonine-protein kinase", "assay": "Inhibition of AKT1 (unknown origin) preincubated for 20 mins followed by [33P]-ATP addition measured after 120 mins by hotspot kinase assay"}, "[24]": {"target": "T1, RAC-alpha serine/threonine-protein kinase", "assay": "Induction of AKT degradation in MS21-resistant human PANC-1 cells harboring […] mutant assessed as reduction in total AKT level at 100 nM incubated for 24 hrs by Western blot analysis relative to control", "type": "cell-based", "set-up": "scale not given: the % may be the effect or the level left", "method_in_brief": "as §2"}, "[25]": {"assay": "Cmax in Swiss albino mouse at 75 mg/kg, ip administered as single dose and measured for 12 hrs by LC-MS/MS analysis", "type": "ADME, organism-based", "set-up": "dose 75 mg/kg, time 12 hrs, route ip", "conditions": "in vivo", "method_in_brief": "as §3"}, "[26]": {"target": "Proline-rich AKT1 substrate 1 (Homo sapiens) (UniProt Q96B36)", "assay": "Inhibition of PRAS40 phosphorylation in human SW620 cells at 1 uM measured after 18 hrs by TMT-MS analysis", "type": "cell-based"}, "[27]": {"target": "T2, RAC-beta serine/threonine-protein kinase", "assay": "Inhibition of AKT2 (unknown origin) preincubated for 20 mins followed by [33P]-ATP addition measured after 120 mins by hotspot kinase assay"}},
  "note": "The source made the active and inactive calls. No cut-off for these calls is given here.",
  "data": [
    {"smiles": "Cc1ncsc1-c1ccc([C@H](C)NC(=O)[C@@H]2C[C@@H](O)CN2C(=O)[C@@H](NC(=O)CCCCCCCCCCNC(=O)CCc2cccc(-c3ccc4nc(-c5cccnc5N)n(-c5ccc(C6(N)CCC6)cc5)c4n3)c2)C(C)(C)C)cc1", "values": [
      {"measurement": "GI50", "setting": "[1]", "result": 3100, "unit": "nM"},
      {"measurement": "Activity", "setting": "[2]", "result": "Active"},
      {"measurement": "Activity", "setting": "[3]", "result": 100, "unit": "%"},
      {"measurement": "Activity", "setting": "[4]", "result": "Active"},
      {"measurement": "Activity", "setting": "[5]", "result": "Active"},
      {"measurement": "Activity", "setting": "[6]", "result": "Non-Toxic"},
      {"measurement": "Activity", "setting": "[7]", "result": "Active"},
      {"measurement": "Tmax", "setting": "[8]", "result": 30, "unit": "min"},
      {"measurement": "Activity", "setting": "[9]", "result": 100, "unit": "%"},
      {"measurement": "Activity", "setting": "[10]", "result": "Active"},
      {"measurement": "Activity", "setting": "[11]", "result": "Active"},
      {"measurement": "EC50", "setting": "[12]", "result": 23, "unit": "nM"},
      {"measurement": "Activity", "setting": "[13]", "result": "Active"},
      {"measurement": "IC50", "setting": "[14]", "result": 544, "unit": "nM"},
      {"measurement": "Activity", "setting": "[15]", "result": "Tde"},
      {"measurement": "Activity", "setting": "[16]", "result": "Active"},
      {"measurement": "Activity", "setting": "[17]", "result": "Dde"},
      {"measurement": "inhibition", "setting": "[18]", "result": "Active"},
      {"measurement": "Activity", "setting": "[19]", "result": "Active"},
      {"measurement": "Activity", "setting": "[20]", "result": "Active"},
      {"measurement": "concentration at 12 h", "setting": "[21]", "result": "> 100", "unit": "nM"},
      {"measurement": "Activity", "setting": "[22]", "result": "Active"},
      {"measurement": "IC50", "setting": "[23]", "result": 798, "unit": "nM"},
      {"measurement": "Activity", "setting": "[24]", "result": 100, "unit": "%"},
      {"measurement": "Cmax", "setting": "[25]", "result": 1000, "unit": "nM"},
      {"measurement": "inhibition", "setting": "[26]", "result": "Active"},
      {"measurement": "IC50", "setting": "[27]", "result": 90, "unit": "nM"}
    ]}
  ]
}
